The values below come from ChEMBL document CHEMBL3526015, “Metabolism of the c-Fos/activator protein-1 inhibitor T-5224 by multiple human UDP-glucuronosyltransferase isoforms” (Drug Metab Dispos, 2011).

The target in data set [1] is T1, UDP-glucuronosyltransferase 1A1 (Homo sapiens, UniProt P22309).
T1 sequence (P22309 whole entry): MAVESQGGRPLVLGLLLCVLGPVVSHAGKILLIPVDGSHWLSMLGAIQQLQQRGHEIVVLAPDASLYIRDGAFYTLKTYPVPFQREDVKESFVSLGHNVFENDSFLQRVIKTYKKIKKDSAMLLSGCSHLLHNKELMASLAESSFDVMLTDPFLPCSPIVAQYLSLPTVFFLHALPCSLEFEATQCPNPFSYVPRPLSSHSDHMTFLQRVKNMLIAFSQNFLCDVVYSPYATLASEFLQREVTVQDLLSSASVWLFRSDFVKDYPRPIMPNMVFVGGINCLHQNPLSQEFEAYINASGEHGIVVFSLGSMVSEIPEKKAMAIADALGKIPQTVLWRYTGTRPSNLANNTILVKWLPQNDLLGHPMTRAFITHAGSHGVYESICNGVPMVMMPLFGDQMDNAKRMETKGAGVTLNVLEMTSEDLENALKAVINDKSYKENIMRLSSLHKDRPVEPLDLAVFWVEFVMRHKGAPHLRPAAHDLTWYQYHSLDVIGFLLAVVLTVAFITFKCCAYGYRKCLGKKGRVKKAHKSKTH
Kind of data set: Drug level assessed as human UGT1A1-mediated compound formation from 5 to 50 uM T-5224 after 60 mins in presence of UDP-glucuronic acid by HPLC method. In kind it is ADME. The conditions noted are these: recombinant enzyme, 1 h. Put shortly: (§1)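 Recombinant human UGT microsomes from baculovirus-infected insect cells, 0.1 mg protein/mL, in 50 mM Tris-HCl pH 7.5, 8 mM MgCl2, alamethicin. T-5224 in DMSO (2% v/v final). Preincubated 5 min at 37°C, started with 2 mM UDPGA, run 60 min at 37°C and stopped with acetonitrile. Glucuronides resolved by C18 HPLC with UV at 290 nm. Linearity was checked at 0.05–0.2 mg/mL protein and 10–60 min.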

For data set [2], the target named is T2, UDP-glucuronosyltransferase 1A3 (Homo sapiens, UniProt P35503).
T2 sequence (P35503 whole entry): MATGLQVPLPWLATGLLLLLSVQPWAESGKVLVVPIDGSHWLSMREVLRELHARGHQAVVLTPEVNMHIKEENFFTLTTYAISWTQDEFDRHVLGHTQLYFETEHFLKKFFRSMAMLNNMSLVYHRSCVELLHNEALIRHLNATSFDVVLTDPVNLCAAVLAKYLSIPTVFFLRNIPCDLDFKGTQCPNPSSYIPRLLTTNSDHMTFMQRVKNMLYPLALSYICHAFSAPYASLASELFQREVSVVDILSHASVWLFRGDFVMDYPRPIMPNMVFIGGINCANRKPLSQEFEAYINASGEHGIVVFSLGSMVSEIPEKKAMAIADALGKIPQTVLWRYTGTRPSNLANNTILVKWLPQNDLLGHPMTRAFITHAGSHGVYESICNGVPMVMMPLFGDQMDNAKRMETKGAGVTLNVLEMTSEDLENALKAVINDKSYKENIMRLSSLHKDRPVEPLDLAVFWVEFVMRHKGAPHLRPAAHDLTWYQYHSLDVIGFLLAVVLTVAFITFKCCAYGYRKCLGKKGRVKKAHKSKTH
Kind of data set: Drug level assessed as human UGT1A3-mediated compound formation from 5 to 50 uM T-5224 after 60 mins in presence of UDP-glucuronic acid by HPLC method. In kind it is ADME. The conditions noted are these: recombinant enzyme, 1 h. In short, it runs like this:
as §1

Data set [3] deals with T3, UDP-glucuronosyltransferase 1A8 (Homo sapiens, UniProt Q9HAW9).
T3 sequence (Q9HAW9 whole entry): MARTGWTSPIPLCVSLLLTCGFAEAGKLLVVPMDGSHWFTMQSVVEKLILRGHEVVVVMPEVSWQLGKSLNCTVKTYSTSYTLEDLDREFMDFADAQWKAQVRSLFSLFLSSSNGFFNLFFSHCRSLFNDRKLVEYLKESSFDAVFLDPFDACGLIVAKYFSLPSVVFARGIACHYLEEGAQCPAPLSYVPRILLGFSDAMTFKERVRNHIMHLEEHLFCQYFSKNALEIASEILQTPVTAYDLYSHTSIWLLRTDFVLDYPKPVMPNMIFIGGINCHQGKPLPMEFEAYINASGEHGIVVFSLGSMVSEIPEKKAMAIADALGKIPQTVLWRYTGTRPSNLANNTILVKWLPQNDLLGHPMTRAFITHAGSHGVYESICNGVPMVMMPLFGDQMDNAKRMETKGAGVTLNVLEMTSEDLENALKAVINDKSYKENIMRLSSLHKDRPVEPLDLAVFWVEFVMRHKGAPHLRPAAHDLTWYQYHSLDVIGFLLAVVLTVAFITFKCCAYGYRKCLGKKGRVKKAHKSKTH
Kind of data set: Drug level assessed as human UGT1A8-mediated compound formation from 5 to 50 uM T-5224 after 60 mins in presence of UDP-glucuronic acid by HPLC method. Type of data set: ADME. The conditions noted are these: recombinant enzyme, 1 h. Put shortly:
as §1

Data set [4] addresses T1, UDP-glucuronosyltransferase 1A1. Put plainly: Drug level assessed as human UGT1A1-mediated compound formation from 5 to 50 uM T-5224 after 10 to 60 mins in presence of UDP-glucuronic acid by HPLC method. To be noted: recombinant enzyme. In kind it is ADME. In short, it runs like this:
as §1

The target of data set [5] is T2, UDP-glucuronosyltransferase 1A3. Kind of data set: Drug level assessed as human UGT1A3-mediated compound formation from 5 to 50 uM T-5224 after 10 to 60 mins in presence of UDP-glucuronic acid by HPLC method. In kind it is ADME. The conditions noted are these: recombinant enzyme. In short, it runs like this: as §1
Data set [6] deals with T3, UDP-glucuronosyltransferase 1A8. Kind of data set: Drug level assessed as human UGT1A8-mediated compound formation from 5 to 50 uM T-5224 after 10 to 60 mins in presence of UDP-glucuronic acid by HPLC method. Type of data set: ADME. To be noted: recombinant enzyme. In short, it runs like this: as §1
In data set [7] the target is T1, UDP-glucuronosyltransferase 1A1. Kind of data set: Drug level assessed as human UGT1A1-mediated compound formation from 5 to 50 uM T-5224 after 60 mins in presence of UDP-glucuronic acid using 0.05 to 0.2 mg/ml by HPLC method. Type of data set: ADME. The conditions noted are these: recombinant enzyme, 1 h. In short, it runs like this: as §1
For data set [8], the target named is T2, UDP-glucuronosyltransferase 1A3. Kind of data set: Drug level assessed as human UGT1A3-mediated compound formation from 5 to 50 uM T-5224 after 60 mins in presence of UDP-glucuronic acid using 0.05 to 0.2 mg/ml by HPLC method. In kind it is ADME. The conditions noted are these: recombinant enzyme, 1 h. Put shortly:
as §1

Data set [9] deals with T3, UDP-glucuronosyltransferase 1A8. Kind of data set: Drug level assessed as human UGT1A8-mediated compound formation from 5 to 50 uM T-5224 after 60 mins in presence of UDP-glucuronic acid using 0.05 to 0.2 mg/ml by HPLC method. Type of data set: ADME. To be noted: recombinant enzyme, 1 h. Put shortly: as §1
In data set [10] the test system is Liver microsome. Put plainly: Drug level in pooled human liver microsomes treated with T-5224 assessed as compound formation in presence of UDPGA by LC-MS/MS method. Type of data set: ADME.
Data set [11] relates to Liver microsome. Kind of data set: Drug level in pooled human liver microsomes treated with 10 uM T-5224 assessed as compound formation after 10 mins by HPLC method. Type of data set: ADME. Put shortly: (§2)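 Pooled human liver microsomes at 0.5 mg protein/mL, or pooled intestinal microsomes at 0.25 mg/mL, in 50 mM Tris-HCl pH 7.5, 8 mM MgCl2, alamethicin, with 2 mM UDPGA. T-5224 at 10 μM, 10 min at 37°C after 5 min preincubation; stopped with acetonitrile. HPLC with UV at 290 nm. Linearity was tested over 0.1–1.0 mg/mL protein and 5–30 min.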

Data set [12] in a line: Drug level in pooled human intestinal microsomes treated with 10 uM T-5224 assessed as compound formation after 10 mins by HPLC method. Type of data set: ADME, Intestine, Microsome. Put shortly:
as §2

Data set [13] has as its system Liver microsome. Kind of data set: Drug level in pooled human liver microsomes treated with 10 uM T-5224 assessed as compound formation after 5 to 30 mins by HPLC method. Type of data set: ADME. Put shortly: as §2
A short description of data set [14]: Drug level in pooled human intestinal microsomes treated with 10 uM T-5224 assessed as compound formation after 5 to 30 mins by HPLC method. In kind it is ADME, Intestine, Microsome. Put shortly: as §2
Data set [15] deals with Liver microsome. Put plainly: Drug level in pooled human liver microsomes treated with 10 uM T-5224 assessed as compound formation after 10 mins using 0.1 to 1.0 mg/ml microsomal protein content by HPLC method. Type of data set: ADME. Put shortly:
as §2

Data set [16] is described as follows: Drug level in pooled human intestinal microsomes treated with 10 uM T-5224 assessed as compound formation after 10 mins using 0.1 to 1.0 mg/ml microsomal protein content by HPLC method. Type of data set: ADME, Intestine, Microsome. Put shortly: as §2

Regarding `O=C(O)CCc1cc(C(=O)c2ccc(OC3CCCC3)cc2O)ccc1OCc1ccc2c(O[C@@H]3O[C@H](C(=O)O)[C@@H](O)[C@H](O)[C@H]3O)noc2c1`, the Drug metabolism entry in [1] is “metabolite_detected”; in data set [2] it was “metabolite_detected”; in data set [3], “metabolite_detected”; in [4] it was “Dose-dependent effect”; in data set [5], “Dose-dependent effect”; in [6] it was “Dose-dependent effect”. Besides, the Drug metabolism entry was “Dose-dependent effect” in [7]; “Dose-dependent effect” in data set [8]; “Dose-dependent effect” in data set [9]; “metabolite_detected” in the data set with Liver microsome [10]; “metabolite_detected” in the data set on Liver microsome [11]; “metabolite_detected” in [12]. The Drug metabolism result (in the data set with Liver microsome [13]; in data set [14]; in the data set with Liver microsome [15]; in [16]) was “Dose-dependent effect” in each case.
